According to ChEMBL document CHEMBL4715748, “Synthesis and biological investigation of new equatorial (β) stereoisomers of 3-aminotropane arylamides with atypical antipsychotic profile” (Bioorg Med Chem, 2016):

Legend:
[1] = test system: Mus musculus; experiment: Antipsychotic activity Swiss Albino mouse assessed as inhibition of DOI-induced head twitching by measuring number of episodes at 5 mg/kg, ip administered 30 mins prior to DOI stimulation (reference value: 19.63 to 19.88); assay type: functional; conditions: 0.5 h
In short: (§1)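 Male Albino Swiss mice (24–28 g) were habituated to sawdust-lined cages 20 min before the first treatment. Compounds were suspended in 1% aqueous Tween 80 and given i.p. 30 min before (±)-DOI, 2.5 mg/kg i.p. in aqueous solution. Head twitches were counted blind over 20 min, n=8 per group, mean ± SEM, one-way ANOVA with Dunnett's test.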

[2] = test system: Mus musculus; experiment: Effect on 8-OH-DPAT-induced hypothermia in Swiss albino mouse assessed as change in rectal body temperature at 20 mg/kg, ip pretreated with compound for 45 mins followed by 8-OH-DPAT challenge and measured after 15 min by thermometer (reference value: -1.82 to -1.66 degreeC); assay type: functional, organism-based; conditions: time 60.0 min
[3] = Effect on body temperature in Swiss Albino mouse assessed as rectal body temperature at 10 mg/kg, ip measured after 30 mins by thermometer (reference value: 0.16 to 0.33 degreeC); assay type: organism-based; conditions: in vivo, 0.5 h
[4] = test system: Mus musculus; experiment: Effect on 8-OH-DPAT-induced hypothermia in Swiss albino mouse assessed as change in rectal body temperature at 10 mg/kg, ip pretreated with compound for 45 mins followed by 8-OH-DPAT challenge and measured after 60 min by thermometer (reference value: -0.66 to -0.5 degreeC); assay type: functional, organism-based; conditions: time 105.0 min
[5] = Effect on body temperature in Swiss Albino mouse assessed as rectal body temperature at 20 mg/kg, ip measured after 30 mins by thermometer (reference value: 0.16 to 0.33 degreeC); assay type: ADME, organism-based; conditions: in vivo, 0.5 h
[6] = Effect on 8-OH-DPAT-induced lower lip retraction in Wistar rat at 20 mg/kg, ip pretreated with compound for 45 mins followed by 8-OH-DPAT challenge and measured after 15 mins (reference value: 2.7 to 2.8); assay type: functional; conditions: time 60 min, 1 h
[7] = Half life in pooled human liver microsomes assessed as parent compound remaining at 2.5 uM measured up to 45 mins in presence of NADPH by LC-MS analysis; assay type: ADME, Microsome
In short: (§2)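 Compound at 2.5 μM (added from 100 μM stock in 50/50 acetonitrile/water) with 1 mg/mL pooled human liver microsomes and 250 μM NADPH in 0.1 M potassium phosphate pH 7.4 at 37 °C after 5-min preincubation. Sampled at 5, 10, 15, 30, 45 min into ice-cold acetonitrile with atropine internal standard; parent quantified by LC-MS (ESI+, [M+H]+); no-NADPH controls; half-time derived.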

[8] = test system: Mus musculus; experiment: Effect on 8-OH-DPAT-induced hypothermia in Swiss albino mouse assessed as change in rectal body temperature at 20 mg/kg, ip pretreated with compound for 45 mins followed by 8-OH-DPAT challenge and measured after 30 min by thermometer (reference value: -1.36 to -1.12 degreeC); assay type: functional, organism-based; conditions: time 75.0 min
[9] = molecular target: Dopamine D2 receptor and Serotonin 2a receptor (D2 and 5HT2a) (Rattus norvegicus) (UniProt P61169+P14842); experiment: Ratio of pKi for displacement of [3H]-ketanserin from rat cerebral cortex 5HT2A receptor measured after 20 mins by liquid scintillation counter method to pKi for displacement of [3H] Spiperone from rat striatum dopamine D2 receptor measured after 30 mins by liquid scintillation counter method
Chain of Dopamine D2 receptor and Serotonin 2a receptor (D2 and 5HT2a) (Rattus norvegicus) (P14842 whole entry, looked up): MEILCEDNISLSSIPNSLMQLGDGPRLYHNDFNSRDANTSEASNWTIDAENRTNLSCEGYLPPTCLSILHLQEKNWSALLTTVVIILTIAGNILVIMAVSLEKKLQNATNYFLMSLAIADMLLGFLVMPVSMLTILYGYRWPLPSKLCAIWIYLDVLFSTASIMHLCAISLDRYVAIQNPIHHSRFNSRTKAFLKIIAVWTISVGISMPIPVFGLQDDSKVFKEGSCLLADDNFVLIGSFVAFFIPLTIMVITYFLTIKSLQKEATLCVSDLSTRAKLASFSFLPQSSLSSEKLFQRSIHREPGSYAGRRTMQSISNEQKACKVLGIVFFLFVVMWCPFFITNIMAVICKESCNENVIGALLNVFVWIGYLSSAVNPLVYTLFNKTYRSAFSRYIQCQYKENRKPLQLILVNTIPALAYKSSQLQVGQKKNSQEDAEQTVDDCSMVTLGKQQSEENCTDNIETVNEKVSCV
Chain of Dopamine D2 receptor and Serotonin 2a receptor (D2 and 5HT2a) (Rattus norvegicus) (P61169 whole entry, looked up): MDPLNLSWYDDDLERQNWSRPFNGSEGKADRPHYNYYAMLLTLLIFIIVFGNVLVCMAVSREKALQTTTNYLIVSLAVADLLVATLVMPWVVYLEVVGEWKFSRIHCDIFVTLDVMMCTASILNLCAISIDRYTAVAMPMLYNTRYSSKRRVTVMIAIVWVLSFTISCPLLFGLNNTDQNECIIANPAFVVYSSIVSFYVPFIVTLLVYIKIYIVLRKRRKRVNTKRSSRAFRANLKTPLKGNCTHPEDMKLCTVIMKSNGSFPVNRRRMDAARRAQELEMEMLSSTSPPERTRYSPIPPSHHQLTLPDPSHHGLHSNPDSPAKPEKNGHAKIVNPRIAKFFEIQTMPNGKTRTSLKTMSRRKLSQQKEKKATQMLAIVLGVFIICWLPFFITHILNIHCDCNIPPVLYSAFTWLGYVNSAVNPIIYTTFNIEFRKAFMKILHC
In short: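 Ratio of pKi values, 5-HT2A over D2, computed from competition radioligand binding in rat brain tissue.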

[10] = test system: Mus musculus; experiment: Effect on 8-OH-DPAT-induced hypothermia in Swiss albino mouse assessed as change in rectal body temperature at 10 mg/kg, ip pretreated with compound for 45 mins followed by 8-OH-DPAT challenge and measured after 45 min by thermometer (reference value: -1.04 to -0.78 degreeC); assay type: functional, organism-based; conditions: time 90.0 min
[11] = Effect on body temperature in Swiss Albino mouse assessed as rectal body temperature at 20 mg/kg, ip measured after 90 mins by thermometer (reference value: 0.18 to 0.63 degreeC); assay type: ADME, organism-based; conditions: in vivo, 1.5 h
[12] = Metabolic stability in pooled human liver microsomes assessed as parent compound remaining at 2.5 uM incubated for 45 mins in presence of NADPH by LC-MS analysis; assay type: ADME, Microsome; conditions: read-out: Stabilty; in short: as §2
[13] = test system: Mus musculus; experiment: Antipsychotic activity Swiss Albino mouse assessed as inhibition of DOI-induced head twitching by measuring number of episodes at 1.25 mg/kg, ip administered 30 mins prior to DOI stimulation (reference value: 19.63 to 19.88); assay type: functional; conditions: 0.5 h; in short: as §1
[14] = molecular target: 5-hydroxytryptamine receptor 2A (Rattus norvegicus, UniProt P14842); experiment: Displacement of [3H]-ketanserin from rat cerebral cortex 5HT2A receptor measured after 20 mins by liquid scintillation counter method
Chain of 5-hydroxytryptamine receptor 2A (P14842 whole entry): as the sequence (P14842 whole entry, looked up) above
In short: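 Competition binding in rat brain tissue membranes against D2, 5-HT1A and 5-HT2A sites; Ki reported as mean ± S.E.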

[15] = Effect on body temperature in Swiss Albino mouse assessed as rectal body temperature at 10 mg/kg, ip measured after 90 mins by thermometer (reference value: 0.18 to 0.63 degreeC); assay type: ADME, organism-based; conditions: in vivo, 1.5 h
[16] = test system: Mus musculus; experiment: Antipsychotic activity Swiss Albino mouse assessed as inhibition of DOI-induced head twitching by measuring number of episodes at 10 mg/kg, ip administered 30 mins prior to DOI stimulation (reference value: 19.63 to 19.88); assay type: functional; conditions: 0.5 h; in short: as §1
[17] = Effect on body temperature in Swiss Albino mouse assessed as rectal body temperature at 10 mg/kg, ip measured after 60 mins by thermometer (reference value: 0.33 to 0.61 degreeC); assay type: ADME, organism-based; conditions: in vivo, 1 h
[18] = molecular target: T1, 5-hydroxytryptamine receptor 1A (Rattus norvegicus, UniProt P19327); experiment: Displacement of [3H]-8-OH-DPAT from rat cerebral cortex 5HT1A receptor measured after 15 mins by liquid scintillation counter method
T1 sequence (P19327 whole entry): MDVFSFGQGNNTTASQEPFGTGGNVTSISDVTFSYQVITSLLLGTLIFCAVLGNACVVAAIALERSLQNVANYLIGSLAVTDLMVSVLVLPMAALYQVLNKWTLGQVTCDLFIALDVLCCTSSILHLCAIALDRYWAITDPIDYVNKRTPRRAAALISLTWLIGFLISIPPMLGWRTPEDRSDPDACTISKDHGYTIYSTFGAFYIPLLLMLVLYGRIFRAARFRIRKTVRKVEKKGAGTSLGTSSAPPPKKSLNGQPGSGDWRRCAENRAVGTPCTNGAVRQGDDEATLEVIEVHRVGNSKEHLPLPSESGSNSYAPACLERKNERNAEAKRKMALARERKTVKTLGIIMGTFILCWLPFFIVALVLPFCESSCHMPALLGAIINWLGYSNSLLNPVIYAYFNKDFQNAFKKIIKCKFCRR

[19] = test system: Mus musculus; experiment: Effect on 8-OH-DPAT-induced hypothermia in Swiss albino mouse assessed as change in rectal body temperature at 20 mg/kg, ip pretreated with compound for 45 mins followed by 8-OH-DPAT challenge and measured after 45 min by thermometer (reference value: -1.04 to -0.78 degreeC); assay type: functional, organism-based; conditions: time 90.0 min
[20] = test system: Mus musculus; experiment: Effect on 8-OH-DPAT-induced hypothermia in Swiss albino mouse assessed as change in rectal body temperature at 20 mg/kg, ip pretreated with compound for 45 mins followed by 8-OH-DPAT challenge and measured after 60 min by thermometer (reference value: -0.66 to -0.5 degreeC); assay type: functional, organism-based; conditions: time 105.0 min

SMILES	Activity [1]	deltaT [2]	deltaT [3]	deltaT [4]	deltaT [5]	Activity [6]	half-life at 2.5 µM [7]	deltaT [8]	Ratio pKi [9]	deltaT [10]	deltaT [11]	remaining at 0.75 h, 2.5 µM [12]	Activity [13]	Ki [14]	deltaT [15]	Activity [16]	deltaT [17]	Ki [18]	deltaT [19]	deltaT [20]
O=C(NC1CC2CCC(C1)N2Cc1ccc(F)cc1)c1ccc2ccccc2c1 (configuration not stated)	5	-1.62 °C	-0.17 °C	-0.73 °C	-0.33 °C	2.4	> 45 min	-1.6 °C	0.97	-0.92 °C	0.23 °C	> 50%	12.63	209 nM	0.44 °C	5.38	0.5 °C	218 nM	-1.43 °C	-1 °C
O=C(NC1CC2CCC(C1)N2Cc1cccc(Br)c1)c1ccc2ccccc2c1 (configuration not stated)	13.88	-1.42 °C	-0.2 °C	-0.72 °C	-0.3 °C	2.5	> 45 min	-1.37 °C	0.88	-1 °C	0.36 °C	> 50%	–	106 nM	0.64 °C	11.88	0.76 °C	200 nM	-1.25 °C	-0.58 °C
Cc1cccc(CN2C3CCC2CC(NC(=O)c2ccc4ccccc4c2)C3)c1 (configuration not stated)	10	-1.9 °C	-0.02 °C	-0.05 °C	0.04 °C	2.3	30 min	-2.08 °C	0.78	-0.48 °C	0.2 °C	–	15.63	231 nM	0.35 °C	2.38	0.73 °C	182 nM	-2.08 °C	-1.5 °C
O=C(NC1CC2CCC(C1)N2Cc1cccc(Cl)c1)c1ccc2ccccc2c1 (configuration not stated)	13.13	-2.12 °C	0.17 °C	-0.67 °C	-0.38 °C	2.1	> 45 min	-2.22 °C	0.81	-0.85 °C	0.41 °C	> 50%	–	136 nM	0.84 °C	8.75	1 °C	298 nM	-2.22 °C	-1.57 °C
O=C(NC1CC2CCC(C1)N2Cc1cccc(F)c1)c1ccc2ccccc2c1 (configuration not stated)	3.88	-1.67 °C	-0.17 °C	-0.78 °C	-0.36 degrees C	2.3	> 45 min	-1.83 °C	1.05	-0.97 °C	0.2 °C	> 50%	2.3	102 nM	0.47 °C	2.38	0.53 °C	211 nM	-1.53 °C	-1.08 °C
